Source: PubChem BioAssay (The Scripps Research Institute Molecular Screening Center)
An excerpt weighted towards active compounds, which were near 1.2% of everything screened.
HCV core dimer – HCV core protein dimerization inhibition; TR-FRET GST/Flag-core106 dimerization, 1536-well; inhibition, % at 5 µM; 300,000 compounds, 0.33% hits; AID 1899;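 active = inhibition above the mean of all tested compounds plus 3 SD, set per screening campaign, cut at about 45% in these data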
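System: GST-tagged and Flag-tagged HCV core protein residues 1-106 / Input: core106 proteins, GST 13.5 nM and Flag 17 nM / Buffer or medium: KF-containing HEPES buffer, pH 7.45, DTT, CHAPS, BSA / Probe or stimulus: Eu-anti-GST and XL665-anti-Flag labelled anti-tag antibodies / Schedule: 4 h, 22.5 °C incubation / Technique: TR-FRET 671 and 617 nm emission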
EBNA-1 inh – blocks EBNA-1 binding to DNA | inhibition, % at 14.8 µM | EBNA-1 DNA binding, fluorescence polarization | AID 1950 | 300,000 compounds, 0.34% hits; in the data active = inhibition above about 28%
HCV NS3 hel inh – blocks Hepatitis C virus NS3 helicase unwinding; 290,000 compounds, 0.56% hits; inhibition, % at 10.9 µM; NS3 helicase DNA unwinding, Cy5 molecular beacon fluorescence;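 active = inhibition above the mean of all tested compounds plus 3 SD, set per campaign, cut at about 35% in these data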;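 note: 0% = DMSO wells and 100% = thioflavine S control wells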
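Assay system – hepatitis C virus NS3 helicase domain fragment enzyme · Buffer or medium – MOPS pH 6.5, MgCl2, DTT, Tween20, BSA · Reagent – Cy5/quencher beacon DNA duplex and ATP to start · Compound – single 10.9 µM dose · Timing – 1 h at 25 °C · Technique – Cy5 beacon fluorescence read at start and 1 h · Measure – % inhibition of unwinding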
ZTA DNA inh – counter-screen for EBNA-1 inhibitors: inhibitors of Epstein-Barr virus ZTA; 320,000 compounds, 0.15% hits; P03206; ZTA-DNA binding, fluorescence polarization; inhibition, % at 11 µM; AID 2234; in the data active = inhibition above about 33%
Target sequence (P03206 whole entry, looked up): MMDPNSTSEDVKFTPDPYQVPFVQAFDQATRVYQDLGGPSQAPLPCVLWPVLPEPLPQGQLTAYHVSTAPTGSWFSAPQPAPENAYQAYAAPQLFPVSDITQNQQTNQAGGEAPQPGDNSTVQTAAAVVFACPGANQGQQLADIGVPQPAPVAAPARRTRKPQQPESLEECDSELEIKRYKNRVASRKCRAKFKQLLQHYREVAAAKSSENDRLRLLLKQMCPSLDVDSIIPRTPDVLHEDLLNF
NS3 hel confirm – HCV NS3 helicase inhibition, confirmation assay; shares compounds with HCV NS3 hel inh; AID 1943; NS3 helicase DNA unwinding, Cy5 molecular beacon fluorescence; inhibition, % at 10.9 µM; 1,600 compounds, 31% hits;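 active = inhibition above the mean of all tested compounds plus 3 SD, cutoff set per campaign, cut at about 36% in these data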
DNA FID counter – displaces DNA intercalator in HCV helicase counter-screen. shares compounds with HCV NS3 hel inh. DNA fluorescent intercalator displacement, fluorescence. inhibition, % at 7.9 µM. 1,600 compounds, 4% hits; in the data active = inhibition above about 37%;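 note: 0% = vehicle and 100% = reference compound; higher means more displacement of ethidium bromide from the DNA hairpin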
* hit, by the source's call; nt = not tested or not shown.

SMILES	HCV core dimer	EBNA-1 inh	HCV NS3 hel inh	ZTA DNA inh	NS3 hel confirm	DNA FID counter
CCc1ccccc1NC(=O)COC(=O)C1C2CC3OC(=O)C1C3C2 (stereo not drawn)	-10	-6	-3	-6	nt	nt
CCOc1cc(/C=C2/C(=O)ON=C2C)ccc1OCc1ccccc1	9	2	5	3	nt	nt
O=C1CCCC2=C1C(c1ccco1)Nc1ccc3ccccc3c12 (stereo not drawn)	71*	1	41*	12	36	-6
Oc1ccc(/C=N/N(c2ccccc2)c2ccccc2)c(O)c1O	52*	-7	24	-4	nt	nt
Cc1ccccc1C(=O)N1CCN(CCNC(=O)C(=O)Nc2ccc(Br)cc2)CC1	0	-4	-9	-14	nt	nt
Cc1ccc(-c2nn(Cc3ccccc3)cc2/C=C/C(=O)O)cc1	3	-12	44*	-7	10	-9
O=C(O)c1ccc(NC(=S)NC(=O)c2cccc(COc3ccccc3)c2)cc1	14	-4	36*	-24	70*	2
CCCn1c(CN2CCN(C(=O)OCC)CC2)nc2c1c(=O)n(C)c(=O)n2C	2	-18	-3	-5	nt	nt
N=c1c(C(=O)NCc2ccccc2)cc2c(=O)n3ccccc3nc2n1Cc1ccco1	24	11	2	8	nt	nt
CCCCCC(=O)N/N=C/c1ccc([N+](=O)[O-])o1	1	-11	39*	6	-10	2
Cn1cccc1CC(=O)NNC(=O)Nc1cccc(Cl)c1	1	-4	38*	7	-15	25
Cc1cccc(N/N=C/c2ccc(O)c(O)c2O)c1	1	-2	38*	-7	-15	8
Cc1ccc2c(c1)N(S(=O)(=O)c1ccc(F)cc1)C(C(C)(C)C)CO2 (stereo not drawn)	5	6	5	-2	nt	nt
CC(C)CCN1CCN=C1Nc1ccccc1	-8	6	50*	11	-19	12
Cc1ccc(C2=NC(=O)/C(=C/c3cc(O)c(O)c(Br)c3)S2)cc1	nt	nt	53*	nt	-17	6
COC/C=C/C1=CC2=CC(=O)C(C)(OC(=O)c3cnc4ccccc4n3)C(=O)C2=CN1c1ccc(CO)cc1 (stereo not drawn)	56*	9	50*	11	42*	22
CN(C)c1ccc(NC(=O)CSc2nnc(-c3ccco3)c(-c3ccco3)n2)cc1	38	-7	26	-2	nt	nt
CCOc1ccc(NCc2cc3cc(OC)ccc3[nH]c2=O)cc1	-6	-10	43*	-18	12	-6
COc1cccc(-c2nc3ccc(C(=O)NC(C)Cc4cccnc4)cc3o2)c1 (stereo not drawn)	-239	3	-2	13	nt	nt
COc1cc(NC(=O)COc2ccccc2)ccc1NC(=O)c1ccco1	1	-7	-12	-9	nt	nt
O=C(NN1C(=O)/C(=C/C=C/c2ccco2)SC1=S)c1ccncc1	47*	51*	40*	74*	78*	7
COC(=O)C1=C(C)NC(C)=C(C(=O)OC)C1c1ccc(-c2cc(Cl)ccc2Cl)o1	-1	-7	15	11	nt	nt
COc1ccc(-n2c(Cc3cccn3C)nnc2SCC(=O)NCc2ccccc2Cl)cc1	6	5	47*	3	-12	-28
COc1ccc(-c2ccc(C#N)c(SCC(=O)OCc3ccccc3)n2)cc1OC	-2	-5	-11	-10	nt	nt
CN1CCN(C(c2ccc(Cl)cc2)c2cc(Cl)c3cccnc3c2O)CC1 (stereo not drawn)	7	10	46*	3	17	58*
SMILES	HCV core dimer	EBNA-1 inh	HCV NS3 hel inh	ZTA DNA inh	NS3 hel confirm	DNA FID counter
CN(CC(=O)Nc1c(Cl)cccc1Cl)C(=O)c1cccc(-n2cccc2)c1	33	6	nt	0	nt	nt
Cc1ccc(S(=O)(=O)N(CC(=O)NCc2ccncc2)Cc2ccc(F)cc2)cc1	5	3	-8	5	nt	nt
CCOc1ccc(C(=O)N/N=C/c2ccc(-c3ccc(S(=O)(=O)Nc4ncccn4)cc3)o2)cc1	1	5	10	7	nt	nt
COCCNC(=O)c1c[nH]n2c(=O)cc(C3CCN(C(=O)OC(C)(C)C)CC3)nc12	-14	-5	41*	-3	-8	-27
CCN(Cc1cc2cc(C)ccc2[nH]c1=O)C(=O)c1cccc([N+](=O)[O-])c1	0	6	-21	-2	nt	nt
N#Cc1ccc(C(=O)Nc2cc(C3CC3)nn2-c2ccccc2)cc1	8	4	nt	1	nt	nt
